In ChEMBL document CHEMBL4699419, “Antileishmanial assessment of isoxazole derivatives against L. donovani” (RSC Med Chem, 2020) one finds IC50, CC50 and selectivity ratio data, which are given here for 15 compounds.

The subject of one data set is Leishmania donovani. Kind of data set: Antileishmanial activity against late log phase promastigote stage of Leishmania donovani MHOM/IN/80/Dd8 harboring luciferase reporter gene incubated for 72 hrs by Steady-Glo luminescence assay. In kind it is functional, organism-based. Particulars: Leishmania donovani, MHOM/IN/80/Dd8, 72 h; read-out: IC50. In outline:
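Luciferase-transfected promastigotes kept at 25 ± 1 °C in medium 199 + 10% heat-inactivated FCS + G418 (20 μg ml–1). Late-log cells (5 × 10^5 per well) grown 72 h with graded compound concentrations from DMSO, DMSO dilution controls. Aliquot mixed 1:1 with Steady-Glo, luminescence (RLU) read; % inhibition vs control. IC50 by Probit regression, three independent experiments.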
On to `O=C(NCc1cccc(Cl)c1Cl)c1c([N+](=O)[O-])noc1-c1ccc(Cl)cc1`, for which the IC50 amounted to 2900 nM.
For the compound `CCN(CC)CCNc1noc(-c2ccc([N+](=O)[O-])cc2)c1C(=O)OC`, the IC50 was determined as 26000 nM.
Still for that read-out and setting: the same measure for `COc1ccc(CNC(=O)c2c([N+](=O)[O-])noc2-c2ccc(Cl)cc2)cc1OC`: 3050 nM.
Same read-out and setting: the same measure for `O=C(Nc1ccccc1)c1c([N+](=O)[O-])noc1-c1ccc(Cl)cc1Cl`: 2680 nM.
On the same count and under the same terms, with `COC(=O)c1c([N+](=O)[O-])noc1-c1cccc(-c2cnco2)c1` the figure was 770 nM; with `CC(C)CCNC(=O)c1c([N+](=O)[O-])noc1-c1ccc([N+](=O)[O-])cc1`, 3010 nM; with `COC(=O)c1c(NCCNc2ccnc3cc(Cl)ccc23)noc1-c1cc2c(cc1[N+](=O)[O-])OCO2`, 2040 nM.
As to `O=C(Nc1ccccc1)c1c([N+](=O)[O-])noc1-c1ccc(Cl)cc1`, the IC50 stood at 2810 nM.
On the same count and under the same terms, with `COC(=O)c1c(NCc2ccc(Cl)cc2)noc1-c1ccc([N+](=O)[O-])cc1` the figure was 3790 nM.
The same measure, in the same setting: with `O=C(NCc1ccc(F)cc1)c1c([N+](=O)[O-])noc1-c1ccc(Cl)cc1Cl` the figure was 2460 nM; with `COC(=O)c1c(NCCNc2ccnc3cc(Cl)ccc23)noc1-c1ccccc1F`, 1730 nM; with `COC(=O)c1c([N+](=O)[O-])noc1-c1ccccc1Cl`, 2720 nM.
For the compound `O=C(NCCN1CCOCC1)c1c([N+](=O)[O-])noc1-c1ccc([N+](=O)[O-])cc1`, the IC50 came to 2830 nM.
Still for that read-out and setting: with `COC(=O)c1c(NCCCCNc2ccnc3cc(Cl)ccc23)noc1-c1ccccc1F` the figure was 10600 nM.
Still for that read-out and setting: with `COC(=O)c1c([N+](=O)[O-])noc1-c1cc(-c2ccccc2Cl)n(-c2ccccc2)n1` the figure was 760 nM.

A further data set deals with Leishmania donovani. Kind of data set: Antileishmanial activity against Leishmania donovani MHOM/IN/80/Dd8 promastigotes harboring luciferase reporter gene infected in mouse J774 cells assessed as inhibition of amastigote growth incubated for 72 hrs by Steady-Glo luminescence assay. The data set is classed as functional, organism-based. The note with it: Leishmania donovani, MHOM/IN/80/Dd8, J774, 72 h; read-out: IC50. In outline:
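J774A.1 mouse macrophages (2 × 10^5 per well, RPMI-1640 + 10% FCS, 37 °C CO2) infected after 24 h with stationary-phase luciferase-transgenic promastigotes at 1:10 macrophage:parasite; compounds in complete medium for 72 h at 37 °C. Medium swapped for PBS, Steady-Glo added, luminescence read; % inhibition vs untreated control RLU. IC50 by Probit log dose/response regression, three independent experiments.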
For orientation: In a reporter assay the amount or activity of a reporter protein is the signal.
Consider `O=C(NCc1cccc(Cl)c1Cl)c1c([N+](=O)[O-])noc1-c1ccc(Cl)cc1`, for which the IC50 was determined as 19.6 µM.
The same measure, in the same setting: the same measure for `CCN(CC)CCNc1noc(-c2ccc([N+](=O)[O-])cc2)c1C(=O)OC`: 8.15 µM.
Same read-out and setting: the same measure for `COc1ccc(CNC(=O)c2c([N+](=O)[O-])noc2-c2ccc(Cl)cc2)cc1OC`: 3.22 µM; for `O=C(Nc1ccccc1)c1c([N+](=O)[O-])noc1-c1ccc(Cl)cc1Cl`: 5.97 µM.
The same measure, in the same setting: the same measure for `COC(=O)c1c([N+](=O)[O-])noc1-c1cccc(-c2cnco2)c1`: 4.8 µM; for `CC(C)CCNC(=O)c1c([N+](=O)[O-])noc1-c1ccc([N+](=O)[O-])cc1`: 17.4 µM.
In the case of `COC(=O)c1c(NCCNc2ccnc3cc(Cl)ccc23)noc1-c1cc2c(cc1[N+](=O)[O-])OCO2`, the IC50 was found to be 1.49 µM.
On to `O=C(Nc1ccccc1)c1c([N+](=O)[O-])noc1-c1ccc(Cl)cc1`, for which the IC50 was 3.56 µM.
As to `COC(=O)c1c(NCc2ccc(Cl)cc2)noc1-c1ccc([N+](=O)[O-])cc1`, the half-maximal inhibitory concentration (IC50) was 7.88 µM.
On the same count and under the same terms, with `O=C(NCc1ccc(F)cc1)c1c([N+](=O)[O-])noc1-c1ccc(Cl)cc1Cl` the figure was 50.6 µM.
On the same count and under the same terms, the same measure for `COC(=O)c1c(NCCNc2ccnc3cc(Cl)ccc23)noc1-c1ccccc1F`: 1.47 µM.
For the compound `COC(=O)c1c([N+](=O)[O-])noc1-c1ccccc1Cl`, the IC50 was 16.6 µM.
Same read-out and setting: the same measure for `O=C(NCCN1CCOCC1)c1c([N+](=O)[O-])noc1-c1ccc([N+](=O)[O-])cc1`: 21.9 µM; for `COC(=O)c1c(NCCCCNc2ccnc3cc(Cl)ccc23)noc1-c1ccccc1F`: 19.9 µM; for `COC(=O)c1c([N+](=O)[O-])noc1-c1cc(-c2ccccc2Cl)n(-c2ccccc2)n1`: 21.2 µM.

Tested on in the next data set: not listed separately
Kind of data set: Cytotoxicity against mouse J774A1 cells assessed as reduction in cell viability incubated for 48 hrs by MTT assay. In kind it is cell-based, J774.A1.
Details: not given
In outline:
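J774A.1 macrophages, 0.2 × 10^6 per well, incubated overnight at 37 °C in 5% CO2, then exposed to compounds in DMSO for 48 h, with DMSO dilutions as controls. Viability read by MTT formazan at 600 nm. CC50 = 50% viability reduction versus medium-only cells, from probit regression; three independent experiments.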
On the technique in general: Formazan colour is commonly taken as a measure of viable cells.
With `O=C(NCc1cccc(Cl)c1Cl)c1c([N+](=O)[O-])noc1-c1ccc(Cl)cc1`, the CC50 at 48 h was found to be 73.7 µM.
Still for that read-out and setting: with `CCN(CC)CCNc1noc(-c2ccc([N+](=O)[O-])cc2)c1C(=O)OC` the figure was 69.2 µM.
Consider `COc1ccc(CNC(=O)c2c([N+](=O)[O-])noc2-c2ccc(Cl)cc2)cc1OC`, for which the CC50 at 48 h came to 106 µM.
Consider `O=C(Nc1ccccc1)c1c([N+](=O)[O-])noc1-c1ccc(Cl)cc1Cl`, for which the CC50 at 48 h was determined as 67.3 µM.
`COC(=O)c1c([N+](=O)[O-])noc1-c1cccc(-c2cnco2)c1`: the cytotoxic concentration (CC50) at 48 h turned out to be 19.7 µM.
As for `CC(C)CCNC(=O)c1c([N+](=O)[O-])noc1-c1ccc([N+](=O)[O-])cc1`, the CC50 at 48 h stood at 67 µM.
On the same count and under the same terms, the same measure for `COC(=O)c1c(NCCNc2ccnc3cc(Cl)ccc23)noc1-c1cc2c(cc1[N+](=O)[O-])OCO2`: 3.7 µM; for `O=C(Nc1ccccc1)c1c([N+](=O)[O-])noc1-c1ccc(Cl)cc1`: 89.3 µM; for `COC(=O)c1c(NCc2ccc(Cl)cc2)noc1-c1ccc([N+](=O)[O-])cc1`: 78.3 µM.
`O=C(NCc1ccc(F)cc1)c1c([N+](=O)[O-])noc1-c1ccc(Cl)cc1Cl`: the CC50 at 48 h was 86.4 µM.
Consider `COC(=O)c1c(NCCNc2ccnc3cc(Cl)ccc23)noc1-c1ccccc1F`, for which the cytotoxic concentration (CC50) at 48 h is 3.42 µM.
The same measure, in the same setting: with `COC(=O)c1c([N+](=O)[O-])noc1-c1ccccc1Cl` the figure was 80 µM; with `O=C(NCCN1CCOCC1)c1c([N+](=O)[O-])noc1-c1ccc([N+](=O)[O-])cc1`, 76.5 µM; with `COC(=O)c1c(NCCCCNc2ccnc3cc(Cl)ccc23)noc1-c1ccccc1F`, 70.9 µM.
As for `COC(=O)c1c([N+](=O)[O-])noc1-c1cc(-c2ccccc2Cl)n(-c2ccccc2)n1`, the half-maximal cytotoxic concentration (CC50) at 48 h stood at 79.9 µM.

Tested on in another data set: not listed separately
As to the kind of experiment: Selectivity index, ratio of CC50 for mouse J774.A1 cells to IC50 for amastigote form of Leishmania donovani MHOM/IN/80/Dd8. The data set is classed as toxicity. Particulars: read-out: Ratio CC50/IC50. In outline:
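Macrophages infected at a 1:10 ratio with stationary promastigotes, then treated 72 h at 37 °C; luminescence read with Steady-Glo. IC50 values from probit analysis.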
Consider `O=C(NCc1cccc(Cl)c1Cl)c1c([N+](=O)[O-])noc1-c1ccc(Cl)cc1`, for which the selectivity ratio is 3.76.
On the same count and under the same terms, the same measure for `CCN(CC)CCNc1noc(-c2ccc([N+](=O)[O-])cc2)c1C(=O)OC`: 8.49.
The same measure, in the same setting: the same measure for `COc1ccc(CNC(=O)c2c([N+](=O)[O-])noc2-c2ccc(Cl)cc2)cc1OC`: 33; for `O=C(Nc1ccccc1)c1c([N+](=O)[O-])noc1-c1ccc(Cl)cc1Cl`: 11.3.
In the case of `COC(=O)c1c([N+](=O)[O-])noc1-c1cccc(-c2cnco2)c1`, the selectivity ratio was 3.6.
As for `CC(C)CCNC(=O)c1c([N+](=O)[O-])noc1-c1ccc([N+](=O)[O-])cc1`, the selectivity ratio stood at 3.85.
On the same count and under the same terms, the same measure for `COC(=O)c1c(NCCNc2ccnc3cc(Cl)ccc23)noc1-c1cc2c(cc1[N+](=O)[O-])OCO2`: 2.48; for `O=C(Nc1ccccc1)c1c([N+](=O)[O-])noc1-c1ccc(Cl)cc1`: 25.1; for `COC(=O)c1c(NCc2ccc(Cl)cc2)noc1-c1ccc([N+](=O)[O-])cc1`: 9.93.
On the same count and under the same terms, with `O=C(NCc1ccc(F)cc1)c1c([N+](=O)[O-])noc1-c1ccc(Cl)cc1Cl` the figure was 1.7.
Take `COC(=O)c1c(NCCNc2ccnc3cc(Cl)ccc23)noc1-c1ccccc1F`: the selectivity ratio was 2.32.
Still for that read-out and setting: the same measure for `COC(=O)c1c([N+](=O)[O-])noc1-c1ccccc1Cl`: 4.82; for `O=C(NCCN1CCOCC1)c1c([N+](=O)[O-])noc1-c1ccc([N+](=O)[O-])cc1`: 3.49.
In the case of `COC(=O)c1c(NCCCCNc2ccnc3cc(Cl)ccc23)noc1-c1ccccc1F`, the selectivity ratio turned out to be 3.56.
Same read-out and setting: with `COC(=O)c1c([N+](=O)[O-])noc1-c1cc(-c2ccccc2Cl)n(-c2ccccc2)n1` the figure was 3.76.

One may read the IC50 as the point on the concentration scale where inhibition reaches its midpoint. The CC50 is the concentration giving 50% cytotoxicity.
